Reference: ChEMBL document CHEMBL3352407, “Griseorhodins D-F, neuroactive intermediates and end products of post-PKS tailoring modification in Griseorhodin biosynthesis” (J Nat Prod, 2014)
The source made the active and inactive calls. The rule behind the calls is not given here.

Legend:
Format in all cases: functional
DRG neuron [1] = assay: Increase in Ca2+ uptake in mouse DRG neurons at 20 ug/ml by Fura-2 dye-based fluorescence microscopy
Method in brief: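 Mouse DRG cells plated in medium with additives and loaded with the Ca2+ dye Fura-2 AM. Compound applied directly at 20 μg/mL. Read-out is the fraction of cells showing a rise in Ca2+ concentration.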

DRG neuron [2] = assay: Induction of depolarization of mouse DRG neurons at 10 ug/ml by Fura-2 dye-based fluorescence microscopy
Method in brief: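 Dorsal root ganglion cells were taken from mice, plated in medium with additives and loaded with Fura-2 AM. Intracellular Ca2+ was followed as the read-out while compound was applied at 10 μg/mL. This was followed by 25 mM KCl, with responses compared against control cells in the same well.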

DRG neuron [3] = assay: Increase in Ca2+ uptake in mouse DRG neurons at 10 ug/ml by Fura-2 dye-based fluorescence microscopy in presence of KCl relative to control
Method in brief: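 Mouse DRG cells plated in medium with additives and loaded with the Ca2+ dye Fura-2 AM. Compound applied at 10 μg/mL, then 25 mM KCl added. Ca2+ influx compared with control cells in the same well.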

Cc1cc2cc(CCC(=O)O)c(O)c(O)c2c(=O)o1
Activity (DRG neuron [1]): Active

CC(=O)Cc1cc2c(c(O)c1C(=O)O)-c1cc3c(c(O)c1CC2)C(=O)c1c(O)cc(O)cc1[C@H]3[C@H]1c2cc(O)cc(O)c2C(=O)c2c1cc1c(c2O)CCc2cc(CC(C)=O)c(C(=O)O)c(O)c2-1 (stereo in doubt; 1b)
Activity (DRG neuron [2]): inactive
Activity (DRG neuron [3]): Active
